Efflux pump inh: antifungal efflux pump inhibition, Nile Red retention | S. cerevisiae Candida pump triplex | inhibition, % at 10 µM | actives 0.44% (n = 330,000) | AID 485275;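 active means plate passing quality check with inhibition over a set limit, or well fluorescence over plate mean plus 4 SD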;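 further: Nile Red retained in pooled yeast measured as flow cytometry median fluorescence; 0% = buffer negative control and 100% = Enniatin B positive control; higher means more Nile Red kept so more efflux inhibition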
TbMetRS inhib: Trypanosoma brucei MetRS inhibition; purified T. brucei MetRS, ATP depletion, Kinase-Glo luminescence; inhibition, % at 11.9 µM; actives 0.4% (n = 360,000);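 active means inhibition above a per-plate cutoff of the control wells' mean inhibition plus 3 SD, cut at about 5.5% in these data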;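 further: 0% = DMSO wells median and 100% = median of wells with control inhibitor compound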
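System: purified T. brucei MetRS enzyme / Detection: Kinase-Glo luciferase luminescence reporting remaining unconsumed ATP / Medium: HEPES buffer with MgCl2, KCl, DTT, spermine, BSA, pyrophosphatase / Replication: singlicate, one well per compound / Evaluation: percent inhibition relative to median high and low control wells / Schedule: 2 h aminoacylation at 25 °C after 15 min preincubation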
SMARCA2 act: activators of SMARCA2 function | MG213 cells, MMTV-luciferase reporter, dexamethasone, overnight | activation, % at 9.1 µM | actives 1% (n = 370,000) | AID 652017; in the data active means activation above about 7.8%;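 further: 0% = vehicle wells and 100% = reference activator wells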
H9c2 TAG inh: reduces triacylglycerol accumulation in H9c2 cells. AID 651582. actives 0.66% (n = 230,000). Nile Red lipid (TAG) fluorescence; cells loaded with 200 µM oleic acid. inhibition, % at 12.5 µM;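 active means pattern-corrected inhibition of lipid staining of at least 50% with the nuclear-stain viability signal not falling by more than 50%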;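 further: 0% = DMSO wells and 100% = triacsin C control wells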
AHR act: activators of human aryl hydrocarbon receptor | AHR-responsive luciferase reporter cells, luminescence | activation, % at 5 µM | AID 2796 | P35869 | actives 2.5% (n = 320,000); in the data active means activation above about 47%;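 further: 0% = vehicle wells and 100% = reference agonist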
Target sequence (P35869 whole entry, looked up): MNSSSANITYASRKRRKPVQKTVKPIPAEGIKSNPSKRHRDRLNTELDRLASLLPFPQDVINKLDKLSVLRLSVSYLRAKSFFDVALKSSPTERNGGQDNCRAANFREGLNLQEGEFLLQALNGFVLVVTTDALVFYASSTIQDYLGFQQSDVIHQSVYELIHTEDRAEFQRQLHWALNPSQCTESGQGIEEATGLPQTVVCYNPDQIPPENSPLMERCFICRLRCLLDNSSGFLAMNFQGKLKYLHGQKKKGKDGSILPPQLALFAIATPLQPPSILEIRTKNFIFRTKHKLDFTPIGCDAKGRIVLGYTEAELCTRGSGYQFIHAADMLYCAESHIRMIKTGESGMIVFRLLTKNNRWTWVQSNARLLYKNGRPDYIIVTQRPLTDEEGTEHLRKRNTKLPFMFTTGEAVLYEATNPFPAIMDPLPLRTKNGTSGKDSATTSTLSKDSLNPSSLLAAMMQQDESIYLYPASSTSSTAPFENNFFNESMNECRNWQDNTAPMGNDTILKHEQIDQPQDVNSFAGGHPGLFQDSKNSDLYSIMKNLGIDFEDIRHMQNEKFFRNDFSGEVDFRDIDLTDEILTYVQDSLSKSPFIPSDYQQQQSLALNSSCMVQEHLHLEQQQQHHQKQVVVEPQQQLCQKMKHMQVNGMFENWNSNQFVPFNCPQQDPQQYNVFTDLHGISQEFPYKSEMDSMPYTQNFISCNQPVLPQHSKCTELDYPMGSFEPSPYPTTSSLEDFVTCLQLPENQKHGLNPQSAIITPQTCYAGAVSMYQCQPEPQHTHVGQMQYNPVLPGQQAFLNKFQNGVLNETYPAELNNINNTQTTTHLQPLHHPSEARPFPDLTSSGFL
SMARCA2 conf: SMARCA2 activation, confirmation screen; shares compounds with SMARCA2 act; MG213 cells, MMTV-luciferase with dexamethasone, luminescence, overnight; MG213 cells expressing E1A, Rb sequestered; DMSO wells 0%, reference activator 100%; activation, % at 9.1 µM; actives 30% (n = 3,500); AID 652260;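 active means activation above its plate's cutoff, the mean activation of tested wells plus 3 SD, cut at about 7.9% in these data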
GAL4-VP16 Luc: GAL4-VP16 reporter activation counter-screen; HEK293 GAL4-VP16 pG5luc reporter, luciferase luminescence; scaled: DMSO wells 0%, SAHA wells 100%; actives 41% (n = 3,500); shares compounds with SMARCA2 act; activation, % at 9.1 µM;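 active means activation above the solvent-only control well mean plus 3 SD, averaged across control plates, cut at about 5.2% in these data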
The depositor's hits bear a star; . = not tested or not shown. Compounds with a hit are over-represented: about 4.1% of the library has one in this group of screens.

SMILES	Efflux pump inh	TbMetRS inhib	SMARCA2 act	H9c2 TAG inh	AHR act	SMARCA2 conf	GAL4-VP16 Luc
C[C@@H]1ON(C)[C@H]2C[C@H]3c4cc(N5CCCCC5)ccc4CCN3C[C@@H]12	.	.	-0.2	.	.	.	.
O=C(NC(=S)Nc1ccccc1)c1ccc(Br)o1	0.0	0.6	9.3*	.	11.2	12.6*	6.2*
O=C(COc1ncnc2ccc(Br)cc12)Nc1ccc(N2CCOCC2)cc1	0.2	0.7	-3.6	-12.7	20.6	.	.
C=CCSc1nnc(NC(=O)C2=COCCO2)s1	0.1	-0.5	8.0*	-13.5	8.3	8.2*	10.6*
CN(C)c1nn2c(-c3ccccc3)nnc2o1	.	-0.4	8.8*	2.9	.	-0.2	2.9
C#CCNC(=O)C[C@H]1C(=O)N(CCCOC)C2=CCCCC[C@]21C(=O)OC	.	.	-3.4	.	.	.	.
COC(=O)N(C)C[C@H]1OCc2cnnn2CCCC(=O)N([C@@H](C)CO)C[C@@H]1C	.	1.2	8.6*	9.1	.	-3.3	0.3
O=C(O)c1cccc(Oc2ccccc2[N+](=O)[O-])c1	-0.2	-0.5	11.8*	.	-3.5	-1.3	1.8
CCc1cc2c(Nc3ccccc3O)nc(C)nc2s1	0.0	-0.4	-4.4	.	.	.	.
Cc1cc2nc(-c3nnnn3-c3c(C)cccc3C)c(=O)[nH]c2cc1C	.	0.4	8.0*	.	.	-3.1	0.7
COCCN1CCCc2nc(-c3ccc(F)cc3)ccc21	.	.	5.4	.	.	.	.
COc1cccc(NC(=O)/C=C/c2ccccc2[N+](=O)[O-])c1	-0.2	-1.2	10.5*	.	44.8	8.8*	14.9*
Cc1cc(C)c2c(N)c(-c3nc4ccccc4[nH]3)sc2n1	0.2	0.1	9.2*	12.0	55.4*	8.7*	10.2*
COCCNC(=O)/C(C#N)=C/c1ccc2c(c1)OCO2	-0.1	0.0	9.1*	12.0	-0.9	5.0	2.1
CCN(CC)C(=O)CC[C@@H]1CC[C@]2(CCCN(Cc3ccccc3)C2)O1	.	.	-5.3	.	.	.	.
Cc1ccc(C(=O)N2CCC3(CC2)Oc2ccc(F)cc2C(=O)C32CC(c3ccccc3)=NO2)s1 (stereo not drawn)	3.2	-0.2	-1.0	-4.7	1.1	.	.
COc1ccc(NC(=O)c2sc(SC)nc2N)cc1	0.0	0.1	10.9*	.	19.2	7.5	3.9
O=C(N/N=C1/CC2C=CCC12)c1ccco1 (stereo not drawn)	0.2	-0.3	8.9*	.	6.8	2.4	1.4
CCC(=O)N1N=C(c2c(-c3ccccc3)c3cc(Cl)ccc3[nH]c2=O)CC1c1ccco1 (stereo not drawn)	0.0	0.4	10.4*	.	-0.2	-3.2	-0.1
COC(=O)c1c(C)[nH]c(C(=O)/C=C/c2ccccc2F)c1C	-0.1	0.5	14.7*	-20.1	-9.2	9.1*	9.7*
O=c1c2ccccc2nc2c3ccccc3c(NCc3ccco3)nn12	0.0	-0.1	12.6*	.	28.8	10.1*	0.6
COc1cc(CN2CCC(C(=O)NC(c3ccc(F)cc3)c3ccc4ccccc4n3)CC2)cc(OC)c1 (stereo not drawn)	.	-0.1	2.2	47.6	.	.	.
CCc1ccc(NCc2nc3ccccc3c(=O)[nH]2)cc1	-0.2	-0.5	8.3*	-14.4	43.2	11.0*	13.7*
CCCCC(=O)N/C(N)=N/c1nc2ccccc2o1	0.2	3.9	3.0	-8.6	1.6	.	.
O=C(N/N=C/c1cccs1)c1ccccn1	-0.3	-0.4	10.3*	.	3.4	9.6*	8.9*
SMILES	Efflux pump inh	TbMetRS inhib	SMARCA2 act	H9c2 TAG inh	AHR act	SMARCA2 conf	GAL4-VP16 Luc
c1coc(-c2nnc3n2N=C(c2ccc4c(c2)OCO4)CS3)c1	.	.	-4.3	.	.	.	.
CCC(C)NC(=O)C1(N2C(=O)c3ccccc3C2=O)CCCC1 (stereo not drawn)	.	-0.1	8.8*	-23.5	.	0.7	-0.2
Cc1ccc(-c2nc(C3CCCN(S(=O)(=O)c4ccc(C)c(C)c4)C3)no2)cc1 (stereo not drawn)	.	.	-1.1	.	.	.	.
Cn1cc(-c2nnc(-c3ccccc3)o2)c2ccccc21	0.0	-0.3	13.1*	-5.9	48.9*	5.6	7.2*
O=C(NCc1c(F)cccc1F)C1CCC(CNS(=O)(=O)c2cccc3cccnc23)CC1 (stereo not drawn)	.	.	3.7	.	.	.	.
COc1ccc(C2/C(=C(/O)c3ccc(C)cc3)C(=O)C(=O)N2c2ccccn2)cc1OC (stereo not drawn)	0.1	1.3	-2.3	-4.1	0.8	.	.
CC(C(=O)c1ccccc1)n1cnc2ccccc2c1=O (stereo not drawn)	0.2	-0.2	-1.8	-37.2	-8.0	.	.
Cc1ccc(OCc2cc(C(=O)N3CCN(c4ccccc4)CC3)no2)cc1C	-0.1	-0.6	13.4*	2.9	29.2	5.5	6.4*
COC(=O)c1cccc(NC(=O)/C=C/c2ccc3c(c2)OCO3)c1	0.1	0.1	8.2*	-0.7	-9.2	-1.6	3.7
CC(=NNC(=S)N1CCCC1)c1ccccn1	.	0.3	-5.8	22.6	.	.	.
O=C(CSc1nnc(-c2ccccn2)n1-c1ccc(Cl)cc1)Nc1ccc2c(c1)OCCO2	.	.	-4.0	.	.	.	.
COc1ccccc1-c1cc(C(=O)N2CCc3ccccc3C2)c2ccccc2n1	0.0	.	.	.	18.3	.	.
COc1cc(NC(=S)Nc2cccc(Cl)c2Cl)c(OC)cc1Cl	0.0	-0.3	1.0	.	25.6	.	.
CCN1CCCCC(NC(=O)c2ccc(F)cc2)C1=O (stereo not drawn)	.	.	-1.6	.	.	.	.
c1cc2ccc3ccc(-n4cnnn4)c4ccc(c1)c2c34	-0.4	-0.1	8.7*	-31.9	-1.7	-1.7	-0.6
Clc1ccc2oc(-c3ccccc3)cc(=NCCCN3CCOCC3)c2c1	.	-0.6	16.7*	6.2	.	14.5*	5.6*
COc1ccc(OC)c(CNc2nc3ccccc3n2CCN2CCCCC2)c1	-0.1	-0.7	-2.3	.	7.5	.	.
COc1ccc(-c2sc3cc(OC)ccc3c2-c2ccc(OCCN3CCCCC3)cc2)cc1	.	-0.3	-2.7	.	.	.	.
COC(=O)CC1C(=O)NCCN1C(=O)c1ccc([N+](=O)[O-])cc1 (stereo not drawn)	0.1	1.5	10.0*	.	-0.5	4.6	0.1
Cc1ccc(C(=O)Nc2cnc3ccccc3c2)cc1	0.0	-2.9	-6.2	-12.3	44.1	.	.
O=C1/C(=C\c2ccccc2)CN(C(=O)CCN2CCCCC2)C/C1=C/c1ccccc1	.	-0.3	-11.7	45.8	.	.	.
COc1ccc(C(=O)Cc2ccc3c(c2)OCO3)c(O)c1	0.2	0.6	8.2*	4.1	5.5	1.1	8.9*
CC(=O)c1ccc(/C=C/c2nc3ccccc3n2C)o1	0.3	-0.5	8.8*	4.8	2.5	22.6*	12.0*
CC(C)N1CCCCC(NC(=O)c2cccc(C(F)(F)F)c2)C1=O (stereo not drawn)	.	.	8.8*	.	.	0.8	0.3
